In paper PMC3873233 (Diabetes, Metabolic Syndrome and Obesity: Targets and …, 2013):

What was measured:
[1] = test system: high-fat DIO C57bl/6J mice; assay: Glycemic control; assay type: in vivo, mouse; conditions: 4 weeks of treatment, 9 mg/kg oral once daily
How it was run: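 DIO C57bl/6J males on 45% kcal-fat diet for 8±2 weeks before study, diet continued. Oral dosing once daily for 4 weeks in 0.5% w/v Tween-80 + 0.5% w/v Na-CMC in water. OGTT: 6 h fast, dose, 0-min sample 15 min later, glucose 2 g/kg, tail-snip samples at 15–120 min. K-EDTA plasma; glucose by autoanalyzer, fasting insulin by rat/mouse ELISA.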

[2] = test system: DIO male Golden Syrian hamsters; assay: Oral glucose tolerance test in DIO hamsters; assay type: in vivo, hamster; conditions: TRC210258 6 mg/kg intraperitoneal, sitagliptin 3 mg/kg oral
How it was run: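 Hamsters made obese on 45% kcal-fat diet for 8±2 weeks. Double-dummy dosing: i.p. vehicle 0.9% Na-CMC + 0.1% Tween-80 in PBS pH 7.4, oral vehicle 0.5% Tween-80 + 0.5% Na-CMC in water. Oral glucose tolerance test done during treatment. Retro-orbital sampling under mild anaesthesia into K-EDTA. Plasma glucose by autoanalyzer; insulin by hamster-specific ELISA.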

[3] = Pharmacokinetics in DIO mice; assay type: in vivo, mouse
[4] = test system: DIO male Golden Syrian hamsters; assay: Plasma lipid parameters in high fat-fed DIO hamsters, experiment C; assay type: in vivo, hamster; conditions: end of treatment week 5, 6 mg/kg intraperitoneal
human TGR5 receptor = biological target: T1, human TGR5 receptor (Homo sapiens, UniProt Q8TDU6); assay type: cell-based
T1 sequence (Q8TDU6 1-330): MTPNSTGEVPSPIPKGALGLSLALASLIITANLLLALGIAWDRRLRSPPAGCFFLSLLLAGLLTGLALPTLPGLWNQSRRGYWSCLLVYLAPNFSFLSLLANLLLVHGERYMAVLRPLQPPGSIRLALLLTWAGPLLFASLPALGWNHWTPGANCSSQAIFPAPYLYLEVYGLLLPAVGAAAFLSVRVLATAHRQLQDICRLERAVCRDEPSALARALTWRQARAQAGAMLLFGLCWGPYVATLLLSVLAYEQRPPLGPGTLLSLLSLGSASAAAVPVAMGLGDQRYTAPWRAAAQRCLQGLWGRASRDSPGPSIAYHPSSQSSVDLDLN

[5] = test system: DIO male Golden Syrian hamsters; assay: Oral fat tolerance test; assay type: in vivo, hamster; conditions: week 4, 6 mg/kg intraperitoneal
How it was run: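 Male Golden Syrian hamsters fed 45% kcal-fat diet for 8±2 weeks. Test compound given i.p. in 0.9% Na-CMC + 0.1% Tween-80 in PBS pH 7.4, with oral vehicle dummy. At end of week 4: 6 h fast, pre-load sample, oral olive oil 5 mL/kg, samples at 60–240 min. Retro-orbital bleeds under mild anaesthesia; K-EDTA plasma triglyceride by autoanalyzer.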

[6] = test system: NCI-H716 human enteroendocrine cell line; assay: TGR5-mediated GLP1 secretion; assay type: cell-based; conditions: NCI-H716 cells, 1 hour, in presence of 0.05% sitagliptin; versus vehicle
How it was run: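 NCI-H716 human enteroendocrine cells exposed 1 h to vehicle, test compound or lithocholic acid (positive control), with 0.05% DPP-4 inhibitor sitagliptin present. Active GLP1 in culture supernatant measured by ELISA, expressed in pM. Two experiments, each in duplicate, averaged.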

[7] = Pharmacokinetics in DIO hamsters; assay type: in vivo, hamster
[8] = DIO mice, 9 mg/kg orally, mean ± standard deviation
[9] = DIO hamsters, 6 mg/kg intraperitoneally, mean ± standard deviation

SMILES | Homeostasis Model of Assessment-Insulin Resistance (HOMA-IR) [1] | AUC(0–120 min) for insulin in oral glucose tolerance test [2] | Cmax ([3]; C57bl/6J, mouse, plasma, po, 9 mg/kg) [ng/mL] | AUClast [3, 8] [ng·h/mL] | Tmax [3, 8] [h] | improvement (reduction) in LDL cholesterol vs vehicle control [4] [%] | improvement (reduction) in non-HDL cholesterol vs vehicle control [4] [%] | improvement (reduction) in total cholesterol vs vehicle control [4] [%] | improvement (reduction) in triglycerides vs vehicle control [4] [%] | EC50 (human TGR5 receptor) [nM] | time taken to reach peak plasma triglyceride levels after oral fat loading [5] [min] | GLP1 secretion [6] | AUClast [7, 9] [ng·h/mL] | Tmax [7, 9] [h] | Cmax ([7]; Golden Syrian, hamster, plasma, ip, 6 mg/kg) [ng/mL] | oral bioavailability in hamsters compared with mice ([7]; hamster, oral)
CN(C(=O)c1c(Oc2ccc(F)cc2)nc2ncccn12)c1ccc(Cl)cc1 [TRC210258, N-(4-chlorophenyl)-2-(4-fluorophenoxy)-N-methylimidazo [1,2-a] pyrimidine-3-carboxamide] | trend toward amelioration | higher | 59.4 ± 22.2 | 525.7 ± 127.0 | 2.25 ± 1.25 | 26.2 | 32 | 25.4 | 28.3 | 221 | 120 | significant induction of GLP1 secretion | 726.2 ± 223.8 | 1.5 ± 0.71 | 78.7 ± 31.8 | lower oral bioavailability
N[C@@H](CC(=O)N1CCn2c(nnc2C(F)(F)F)C1)Cc1cc(F)c(F)cc1F [sitagliptin, reference compound] | – | higher | – | – | – | – | – | – | – | – | – | – | – | – | – | –
